Compounds with a hit are over-represented: about 1.8% of the library has one in this group of screens.
PME-1 primary = PME-1 (human) inhibition. Q9Y570. recombinant PME-1, FP-Rh probe fluorescence polarization. inhibition, % at 5.9 µM. 320,000 compounds, 0.53% hits. AID 2130;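 active = inhibition above the campaign mean of all compounds plus 3 SD, cut at about 26% in these data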;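 note: competitive labeling of PME-1 active site by serine hydrolase directed probe; inhibitors block probe labeling so polarization falls and inhibition rises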
Fam108B inh = Fam108B inhibition, counter-screen for RBBP9 inhibitors; recombinant Fam108B, FP-Rh probe fluorescence polarization; inhibition, % at 9.51 µM; 300,000 compounds, 0.33% hits; AID 1947;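 active = inhibition above the screen mean inhibition plus 3 SD, computed separately per campaign, cut at about 18% in these data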;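 note: inhibitors lower polarization as less probe binds the enzyme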
HTRA1 inh = inhibitors of human serine peptidase HTRA1 | Q92743 | recombinant HTRA1, FP-rhodamine activity-based probe, fluorescence polarization | inhibition, % at 5.96 µM | 340,000 compounds, 0.5% hits; in the data active = inhibition above about 36%
Target sequence (Q92743 whole entry, looked up): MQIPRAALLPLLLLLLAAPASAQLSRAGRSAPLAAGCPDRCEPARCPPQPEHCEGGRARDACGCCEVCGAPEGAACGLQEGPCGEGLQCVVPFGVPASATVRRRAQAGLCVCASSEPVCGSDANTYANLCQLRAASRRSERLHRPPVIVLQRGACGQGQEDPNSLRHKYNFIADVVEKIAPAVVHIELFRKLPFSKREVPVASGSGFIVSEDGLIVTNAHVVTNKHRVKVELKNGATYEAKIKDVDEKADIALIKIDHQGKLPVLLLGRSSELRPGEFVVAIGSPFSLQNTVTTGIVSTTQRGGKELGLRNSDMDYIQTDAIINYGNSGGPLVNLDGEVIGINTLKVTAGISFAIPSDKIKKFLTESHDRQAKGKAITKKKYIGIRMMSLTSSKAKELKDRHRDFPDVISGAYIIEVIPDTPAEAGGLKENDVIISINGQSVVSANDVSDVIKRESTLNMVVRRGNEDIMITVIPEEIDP
SIAE primary = blocks human sialic acid acetylesterase; Q9HAT2; SIAE FP-Rh probe binding, fluorescence polarization; inhibition, % at 9.66 µM; 370,000 compounds, 0.69% hits; AID 1053197;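 active = inhibition above a cutoff: mean of compounds within the control limits plus 3 SD of those, cut at about 17% in these data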
mABHD4 FP = ABHD4 (mouse) inhibition, primary FP screen; Q8VD66; purified mABHD4, FP-Rh probe fluorescence polarization; inhibition, % at 8.92 µM; 370,000 compounds, 0.54% hits; AID 720543;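 active = inhibition exceeding the mean over every tested compound plus 3 SD, cut at about 30% in these data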
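system = mouse ABHD4 enzyme, wild type | medium = HEPES pH 7.0, NaCl, Pluronic buffer | also added = FP-Rh probe | incubation = Enzyme–compound pre-incubation 45 min, then probe 60 min, both 25 °C | technique = fluorescence polarization, excitation 525 nm, emission 598 nm, BODIPY TMR filters | controls = S159A mutant high control, sample median low control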
TCR CD3 inh = human TCR-CD3 binding inhibition; TAMRA-labeled TCR probe fluorescence, biochemical; inhibition, % at 9.4 µM; 360,000 compounds, 0.37% hits; AID 651800; in the data active = inhibition above about 19%;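 note: recombinant mutant TCR 2C K166C tagged with TAMRA read by polarization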
mABHD4 conf = confirmation of mouse ABHD4 inhibitors; shares compounds with mABHD4 FP; purified mABHD4, FP-Rh probe fluorescence polarization; inhibition, % at 8.92 µM; 1,800 compounds, 55% hits; AID 720658;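 active = mean inhibition across replicates above the hit cutoff set in the primary screen, cut at about 30% in these data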
Each line names hits and unclear results; the compound was inactive in the other large screens (follow-up assays come after a bar, where shown).

CC(=O)c1ccc(O)c(CC=C(C)C)c1	none
CCN(C(=O)CN1CCCC(C)C1)c1c(N)n(Cc2ccccc2)c(=O)[nH]c1=O (configuration not stated)	none (no result: PME-1 primary, Fam108B inh)
Oc1ccc(C=Nc2cccc3ccccc23)c(O)c1	mABHD4 FP 30.3 | mABHD4 conf inactive
CC1(C)Nc2ccc(O)cc2-c2c1ssc2=S	mABHD4 FP 36.6 | mABHD4 conf 32.5
C/C=C/COC(=O)c1[nH]c2c(c1C)C(=O)CC(c1ccco1)C2 (configuration not stated)	mABHD4 FP 31.9 | mABHD4 conf inactive
COc1ccc(C(C(=O)NC(C)(C)C)N(C(=O)CNC(=O)c2cccs2)c2ccc(NC(C)=O)cc2)cc1OC (configuration not stated)	none
N#Cc1c(Cl)nsc1NN	mABHD4 FP 73.2 | mABHD4 conf inactive
O=C1CC(Nc2ccc(N3CCOCC3)cc2)C(=O)N1CCc1ccccc1 (configuration not stated)	mABHD4 FP 32.7 | mABHD4 conf inactive
COc1ccc(C(=O)NCCS(=O)(=O)N2CCN(Cc3ccccc3)CC2)cc1	none
CN1c2ccccc2Sc2cc(N)ccc21	mABHD4 FP 36.9 | mABHD4 conf 62.8
O=S(=O)(/N=C(/NC(=S)Nc1ccccc1)c1ccccc1)c1ccc(Cl)cc1	none
C[C@@H]1CCN(C2CC2)S(=O)(=O)c2c(cccc2N2CC[C@@H](N(C)C)C2)O1	none (no result: PME-1 primary, Fam108B inh, HTRA1 inh, TCR CD3 inh)
CC(=O)N1CCc2c1cccc2S(=O)(=O)NC(CC(C)C)C(=O)Nc1ccc(Cl)c(Cl)c1 (configuration not stated)	none (no result: PME-1 primary, Fam108B inh, HTRA1 inh, TCR CD3 inh)
CCc1ccc(Nc2ccc(C(=O)O)cc2[N+](=O)[O-])cc1	mABHD4 FP 55 | mABHD4 conf 69
CC(C)=C1C(=O)NN(c2cccc(Cl)c2)C1=O	none
CC(C)n1cnc2c(NCc3ccccc3)cc(Cc3ccc(F)cc3)cc21	mABHD4 FP 30.7 (no result: Fam108B inh) | mABHD4 conf inactive
CCOC(=O)N1C(=O)C[C@](Sc2ccc(OC)cc2)(C(=O)N2CCN(c3ncccn3)CC2)[C@H]1c1ccc(OC)cc1	none (no result: PME-1 primary, Fam108B inh, HTRA1 inh, TCR CD3 inh)
CCCCc1c(-c2ccccc2OC)ncn1C1CCCC1	none (no result: PME-1 primary, Fam108B inh, HTRA1 inh)
CC1CN(C(=O)CNC(=O)COc2ccccc2)CC(C)O1 (configuration not stated)	none (no result: PME-1 primary, Fam108B inh)
COc1ccc(OC)c(NC(=O)Nc2c(O)ccc3ccccc23)c1	none
S=c1[nH]nc(Nc2ccc(Cl)cc2)s1	none
C[C@@H](CO)N(Cc1cn(Cc2ccccc2)nn1)S(=O)(=O)c1ccccc1Br	none (no result: PME-1 primary, Fam108B inh, HTRA1 inh, TCR CD3 inh)
CCCC1=Nc2cc(C(=O)N3CCCC3)ccc2Sc2ccc(C)cc21	mABHD4 FP 31.9 | mABHD4 conf inactive
CCCCN(C(=O)CC1CCCC1)c1c(N)n(Cc2ccccc2)c(=O)[nH]c1=O	none (no result: PME-1 primary, Fam108B inh)
Cc1conc1NC(c1cccs1)c1ccc2cccnc2c1O (configuration not stated)	none (no result: HTRA1 inh, SIAE primary, mABHD4 FP, TCR CD3 inh)
CC(C)(C)c1ccc(S(=O)(=O)N2CCN(Cc3cc4c(cc3O)OCO4)CC2)cc1	none (no result: Fam108B inh)
O=C1C(=O)c2ccccc2C(O)=C1CC=C(Cl)Cl	mABHD4 FP 37.7 (no result: PME-1 primary, Fam108B inh) | mABHD4 conf inactive
O=c1[nH]n2c(=O)c3c([nH]c2c1N=Nc1cccc(C(F)(F)F)c1)CCCC3	PME-1 primary 71.2, mABHD4 FP 59.0 | mABHD4 conf 66.5
O=S(=O)(c1ccc(NC(=S)N/N=C/c2ccc(O)c(O)c2)cc1)N1CCOCC1	mABHD4 FP 31.2 | mABHD4 conf inactive
O=C(Nc1nc(Cc2ccccc2)c(-c2ccccc2)n1Cc1ccccc1)c1ccccc1	none (no result: PME-1 primary, Fam108B inh, HTRA1 inh, TCR CD3 inh)
Oc1ccc(NC(=S)Nc2ccccc2)cc1	mABHD4 FP 42 | mABHD4 conf inactive
COC(=O)COc1ccc(C2Nc3c(Cl)ccc(C(=O)O)c3C3C=CCC32)cc1 (configuration not stated)	mABHD4 FP 35.6 | mABHD4 conf inactive
COc1ccc(OC)c(C2NC(=O)CCC2[N+](=O)[O-])c1 (configuration not stated)	none
CC1=Nc2ccccc2/C1=C\c1nc(-c2ccccc2)oc1O	none
NC(Cc1ccc(Cl)cc1)c1csc(Nc2ccc(C(F)(F)F)cn2)n1 (configuration not stated)	mABHD4 FP 32 (no result: PME-1 primary, Fam108B inh, HTRA1 inh) | mABHD4 conf 30
Nc1ccc(O)cc1C(=O)OCC(=O)c1ccc(C2CCCCC2)cc1	mABHD4 FP 53.5 | mABHD4 conf 38.5
COc1ccccc1CNC(=O)[C@H](C)NC(=O)C1CCN(C(=O)[C@@H](N)CC(C)C)CC1	none
CCOc1cc(-c2cn(S(=O)(=O)c3cccc4nsnc34)nc2N)cc(OCC)c1OCC	mABHD4 FP 31.4 | mABHD4 conf 50.6
O=C1OC2(c3ccccc31)c1ccccc1-c1ccccc12	none (no result: PME-1 primary, Fam108B inh)
CC1=CC2(O)OCCN(CCO)C2=CC1=O (configuration not stated)	mABHD4 FP 30.2 | mABHD4 conf inactive
Cc1cccc2cc(/C=N/Nc3ccc(C(=O)O)cc3)c(Cl)nc12	PME-1 primary 35.6, mABHD4 FP 38.3 | mABHD4 conf 43.6
COC(=O)C1=C(C)N(Cc2ccc(C(F)(F)F)cc2)C(=NCc2ccccc2)NC1c1ccccc1 (configuration not stated)	mABHD4 FP 33.2 (no result: PME-1 primary, Fam108B inh, HTRA1 inh) | mABHD4 conf 48.2
COc1ccc(NC(=O)C(c2cc3c(cc2[N+](=O)[O-])OCO3)N2CCN(C=O)CC2)cc1 (configuration not stated)	mABHD4 FP 31 | mABHD4 conf inactive
COc1cccc2sc(NN)nc12	mABHD4 FP 91.7 | mABHD4 conf 43.6
Oc1cccc2c(NC(=S)Nc3ccc(OC(F)F)cc3)cccc12	mABHD4 FP 33.5 | mABHD4 conf inactive
COC(=O)[C@]12C[C@H](CC(=O)N3CCC(c4ccccc4)CC3)C(=O)N(CCc3ccc(OC)c(OC)c3)C1=C[C@H](C(C)C)O[C@@H]2C1CC1	none (no result: PME-1 primary, Fam108B inh, HTRA1 inh, TCR CD3 inh)
O=C(c1cc([N+](=O)[O-])ccc1Cl)N1CCN(c2ccc([N+](=O)[O-])cc2)CC1	mABHD4 FP 39.9 | mABHD4 conf inactive
Cc1cccc(CSc2nnc(-c3ccccn3)n2N)c1	mABHD4 FP 35.8 | mABHD4 conf inactive
C[C@H]1C2CC(OC(=O)Nc3cccc(C(F)(F)F)c3)C(C2)[C@H]2CCCCN21 (some centres not stated)	none (no result: PME-1 primary, Fam108B inh, HTRA1 inh, TCR CD3 inh)
COc1ccc2nc3cc(Cl)ccc3c(Nc3cc(CN4CCCC4)c(O)c(CN4CCCC4)c3)c2n1	mABHD4 FP 37.0 (no result: HTRA1 inh) | mABHD4 conf 30.6

High-throughput results deposited in PubChem BioAssay by The Scripps Research Institute Molecular Screening Center.
